ChEMBL document CHEMBL3872255, “Design, synthesis and analgesic/anti-inflammatory evaluation of novel diarylthiazole and diarylimidazole derivatives towards selective COX-1 inhibitors with better gastric profile” (Bioorg Med Chem, 2017)
pIC50: −log10 of the molar value. Active and inactive are the calls of the source. The rule behind the calls is not given here.

Legend:
Rattus norvegicus [1] = experiment: Anti-inflammatory activity against carrageenan-induced paw edema in albino rat assessed as paw thickness at 100 mg/kg, po pretreated for 1 hr followed by carrageenan challenge measured at 1 hr post carrageenan challenge (reference value: 0.394 +/- 0.220 mm); format: functional
Rattus norvegicus [2] = experiment: Anti-inflammatory activity against carrageenan-induced paw edema in albino rat assessed as inhibition of paw edema at 100 mg/kg, po pretreated for 1 hr followed by carrageenan challenge measured after 1 to 7 hrs relative to control; format: functional
[3] = Ulcerogenic effect in albino rat assessed as ulcer index […], po administered 2 to 3 days; format: toxicity, organism-based; details: in vivo
In short: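 Rats were fasted 2 h, fed 2 h, then fasted 20 h, with further doses on days 2 and 3. Stomachs were rinsed in 0.9% saline and lesions scored 0-4. Ulcer index = %incidence/10 + average severity + average ulcer number.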

Rattus norvegicus [4] = experiment: Anti-inflammatory activity against carrageenan-induced paw edema in albino rat assessed as paw thickness at 100 mg/kg, po pretreated for 1 hr followed by carrageenan challenge measured at 7 hrs post carrageenan challenge (reference value: 0.464 +/- 0.023 mm); format: functional
[5] = target: T1, Prostaglandin G/H synthase 1 (Ovis aries, UniProt P05979); experiment: Inhibition of ovine COX-1 assessed as reduction in oxidation of TMPD using arachidonic acid as substrate preincubated for 5 mins followed by substrate and TMPD addition measured after 5 mins by colorimetric assay
T1 sequence (P05979 whole entry): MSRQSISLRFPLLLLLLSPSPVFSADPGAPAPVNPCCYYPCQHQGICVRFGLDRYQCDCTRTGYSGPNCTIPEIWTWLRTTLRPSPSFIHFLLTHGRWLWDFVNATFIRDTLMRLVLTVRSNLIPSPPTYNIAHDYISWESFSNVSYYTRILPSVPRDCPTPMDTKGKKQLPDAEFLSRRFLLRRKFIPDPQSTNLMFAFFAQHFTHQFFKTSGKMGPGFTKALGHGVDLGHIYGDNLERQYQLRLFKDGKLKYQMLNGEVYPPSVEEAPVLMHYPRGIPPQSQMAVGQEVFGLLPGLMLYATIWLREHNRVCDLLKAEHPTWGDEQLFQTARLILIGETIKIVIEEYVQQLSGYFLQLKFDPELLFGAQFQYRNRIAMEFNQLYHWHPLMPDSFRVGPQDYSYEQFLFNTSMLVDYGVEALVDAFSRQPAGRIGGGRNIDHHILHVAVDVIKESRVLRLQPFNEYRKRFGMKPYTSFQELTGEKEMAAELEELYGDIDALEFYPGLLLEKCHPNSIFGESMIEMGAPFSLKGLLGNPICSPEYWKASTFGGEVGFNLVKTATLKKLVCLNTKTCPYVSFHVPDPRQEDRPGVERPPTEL

Rattus norvegicus [6] = experiment: Anti-inflammatory activity against carrageenan-induced paw edema in albino rat assessed as paw thickness at 100 mg/kg, po pretreated for 1 hr followed by carrageenan challenge measured at 3 hrs post carrageenan challenge (reference value: 0.401 +/- 0.019 mm); format: functional
Mus musculus [7] = species on record: Mus musculus; experiment: Analgesic activity in mouse assessed as decrease in number of acetic acid-induced writhing pretreated for 1 hr followed by acetic acid challenge measured between 5 to 20 mins after acetic acid injection; format: functional
In short: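 Groups of five mice received test compound; 1 h later, 0.6% acetic acid (0.01 ml/g) was injected intraperitoneally. Writhes were counted for 15 min, from minute 5 to 20 after injection. Activity was taken as the reduction in writhing count. Diclofenac 6 mg/kg was the reference. Data are mean ± S.D., N=5, analysed by one-way ANOVA with Dunnett test.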

Mus musculus [8] = species on record: Mus musculus; experiment: Analgesic activity in mouse assessed as number of acetic acid-induced writhing pretreated for 1 hr followed by acetic acid challenge measured between 5 to 20 mins after acetic acid injection; format: functional
In short: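 Groups of five mice. Test compound given 1 h before i.p. injection of 0.6% acetic acid, 0.01 ml/g. Writhing movements counted for 15 min, from the 5th to the 20th min after injection. Diclofenac 6 mg/kg served as reference. Activity is taken as the reduction in number of writhings; mean ± S.D., N=5.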

Rattus norvegicus [9] = experiment: Anti-inflammatory activity against carrageenan-induced paw edema in albino rat assessed as inhibition of paw edema at 60 mg/kg, po pretreated for 1 hr followed by carrageenan challenge measured after 1 to 7 hrs relative to control; format: functional
Rattus norvegicus [10] = experiment: Anti-inflammatory activity against carrageenan-induced paw edema in albino rat assessed as paw thickness at 60 mg/kg, po pretreated for 1 hr followed by carrageenan challenge measured at 1 hr post carrageenan challenge (reference value: 0.394 +/- 0.220 mm); format: functional
Rattus norvegicus [11] = experiment: Anti-inflammatory activity against carrageenan-induced paw edema in albino rat assessed as paw thickness at 60 mg/kg, po pretreated for 1 hr followed by carrageenan challenge measured at 3 hrs post carrageenan challenge (reference value: 0.401 +/- 0.019 mm); format: functional
Rattus norvegicus [12] = experiment: Anti-inflammatory activity against carrageenan-induced paw edema in albino rat assessed as paw thickness at 60 mg/kg, po pretreated for 1 hr followed by carrageenan challenge measured at 7 hrs post carrageenan challenge (reference value: 0.464 +/- 0.023 mm); format: functional

Row | SMILES | Activity (Rattus norvegicus [1]) | inhibition in vivo at 100 mg/kg (Rattus norvegicus [2]) | UI [3] | Activity (Rattus norvegicus [4]) | pIC50 [5] | Activity (Rattus norvegicus [6]) | Activity (Mus musculus [7]) | Activity (Mus musculus [8]) | inhibition in vivo at 60 mg/kg (Rattus norvegicus [9]) | Activity (Rattus norvegicus [10]) | Activity (Rattus norvegicus [11]) | Activity (Rattus norvegicus [12])
1 | O=C(O)CNc1nc(-c2ccccc2)c(-c2ccccc2)s1 | 0.166 mm | 54% | 9.39 | 0.231 mm | 6.38 | 0.185 mm |  |  |  |  |  | 
2 | COc1ccc(-c2ncn(CC(=O)N3CCN(C)CC3)c2-c2ccc(OC)cc2)cc1 | 0.17 mm | 58.8% |  | 0.152 mm | 5.51 | 0.191 mm | Active |  |  |  |  | 
3 | O=C(Cn1cnc(-c2ccccc2)c1-c1ccccc1)N1CCCCC1 |  |  |  |  | 5.07 |  |  |  |  |  |  | 
4 | COc1ccc(-c2nc(NCC(=O)O)sc2-c2ccc(OC)cc2)cc1 | 0.165 mm |  | 8.5 | 0.251 mm | 6.49 | 0.213 mm |  | 10.67 - 14.4 |  |  |  | 
5 | CN1CCN(C(=O)Cn2cnc(-c3ccccc3)c2-c2ccccc2)CC1 | 0.147 mm | 60.5% |  | 0.182 mm | 5.38 | 0.168 mm | Active |  |  |  |  | 
6 | COc1ccc2c(c1)c(CC(=O)O)c(C)n2C(=O)c1ccc(Cl)cc1 [INDOMETHACIN] |  |  | 19.5 |  |  |  |  |  |  |  |  | 
7 | COc1ccc(-c2nc(NCC(=O)N3CCN(C)CC3)sc2-c2ccc(OC)cc2)cc1 | 0.144 mm | 61.9% |  | 0.172 mm | 5.57 | 0.163 mm | Active |  |  |  |  | 
8 | CN1CCN(C(=O)CNc2nc(-c3ccccc3)c(-c3ccccc3)s2)CC1 | 0.173 mm | 54.3% |  | 0.205 mm | 5.52 | 0.197 mm | Active |  |  |  |  | 
9 | O=C(Cn1cnc(-c2ccccc2)c1-c1ccccc1)N1CCOCC1 | 0.166 mm | 54.5% |  | 0.218 mm | 5.20 | 0.186 mm | Active |  |  |  |  | 
10 | O=C(O)Cc1ccccc1Nc1c(Cl)cccc1Cl [DICLOFENAC] |  |  |  |  |  |  |  | 24 | 84.5% | 0.09 mm | 0.06 mm | 0.04 mm
11 | COc1ccc(-c2nc(NCC(=O)N3CCOCC3)sc2-c2ccc(OC)cc2)cc1 | 0.17 mm | 54.5% |  | 0.213 mm | 5.40 | 0.19 mm | Active |  |  |  |  | 
12 | COc1ccc(-c2ncn(CC(=O)N3CCOCC3)c2-c2ccc(OC)cc2)cc1 | 0.146 mm | 60.8% |  | 0.19 mm | 5.29 | 0.159 mm | Active |  |  |  |  | 
13 | COc1ccc(-c2nc(NCC(=O)N3CCCCC3)sc2-c2ccc(OC)cc2)cc1 |  |  |  |  | 5.22 |  |  |  |  |  |  | 
14 | O=C(O)Cn1cnc(-c2ccccc2)c1-c1ccccc1 | 0.161 mm | 53.8% | 13.3 | 0.235 mm | 6.17 | 0.189 mm |  | 10.67 - 14.4 |  |  |  | 
15 | COc1ccc(-c2ncn(CC(=O)O)c2-c2ccc(OC)cc2)cc1 | 0.149 mm | 57% | 9.75 | 0.215 mm | 6.27 | 0.18 mm |  | 10.67 - 14.4 |  |  |  | 
16 | O=C(CNc1nc(-c2ccccc2)c(-c2ccccc2)s1)N1CCCCC1 |  |  |  |  | 5.10 |  |  |  |  |  |  | 
17 | COc1ccc(-c2ncn(CC(=O)N3CCCCC3)c2-c2ccc(OC)cc2)cc1 |  |  |  |  | 5.13 |  |  |  |  |  |  | 
18 | O=C(CNc1nc(-c2ccccc2)c(-c2ccccc2)s1)N1CCOCC1 | 0.148 mm | 59.8% |  | 0.192 mm | 5.24 | 0.167 mm | Active |  |  |  |  | 
